Test results: paper PMC11301096 (iScience, 2024)
No end group written: not given here. *: point of attachment. Biotin = O=C1N[C@H]2[C@H](CS[C@H]2CCCCC(=O)*)N1

Tests used:
[1] = In vivo xenograft model, toxicity read-outs; set-up: species or system BALB/c-Nude mice; settings: BO1 4.57 mg/kg intraperitoneally every other day, two weeks, n = 6
How it was run: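 Four-week-old male nude mice acclimatised 7 days, then implanted subcutaneously with 2×10^6 Hep 3B cells; randomised into two groups of 6. Once tumours reached 100 mm3, given 200 μL saline or test compound intraperitoneally every other day, with weighing and tumour measurement. Killed after two weeks; serum taken for ALT, AST and creatinine.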

Hep 3B cells = experiment: CCK-8 proliferative activity; type: cell-based, human; settings: read-out: IC50, proliferation; CCK-8, 48 h, mean of n = 3
How it was run: (§1)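 Cells grown in DMEM with 10% FBS and 1% antibiotics at 37°C, 5% CO2; log-phase cells used. Seeded at 4×10^3/well for 24 h, then exposed to graded doses of test compound (DMSO stock) for 48 h. CCK-8 reagent added for 1–2 h in the dark; absorbance read at 450 nm. Three independent experiments.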

[2] = system: human normal hepatocyte L-O2; experiment: CCK-8 proliferative activity; type: cell-based; settings: 10 μM and 20 μM BO1, CCK-8, 48 h
How it was run: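 Normal hepatocytes seeded at 4×10^3/well and incubated 24 h, then exposed to test compound for 48 h. CCK-8 reagent added for 1–2 h protected from light; absorbance measured at 450 nm. Three independent experiments.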

Huh7 cells = experiment: CCK-8 proliferative activity; type: cell-based, human; settings: read-out: IC50, proliferation; CCK-8, 48 h, mean of n = 3
How it was run: as §1

L-O2 cells [3] = experiment: Cell cycle analysis by flow cytometry; type: cell-based, human; settings: 20 μM BO1, 48 h
How it was run: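 Cells (5×10^5 per 100 mm dish) attached for 24 h, then exposed to test compound for 48 h. Cell pellets fixed in 70% ethanol for 4 h and washed twice with PBS. Stained with a DNA-content quantitation kit; cell-cycle distribution read by flow cytometry.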

L-O2 cells [4] = experiment: Hoechst 33258 staining; type: cell-based, human; settings: 20 μM BO1, 48 h
How it was run: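 Seeded at 4×10^4 cells/well for 24 h, then treated 48 h. Fixed in 4% tissue fixative for 15 min and stained with Hoechst 33258 for 5 min. Washed twice with PBS; nuclei viewed by fluorescence microscopy.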

HSP90A = HSP90A (Homo sapiens, UniProt P07900); experiment: Biotinylated pull-down with western blot; type: binding; settings: compared to samples extracted with IgG; cell extracts, 4°C, 12 h
How it was run: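 Bead-bound biotin-labelled test compound (4°C, 3 h) rotated with cell extracts at 4°C for 12 h. Beads washed in ice-cold NT2 buffer (4°C, 5 min), then four more washes. Bound proteins eluted with protein elution buffer plus DTT at 37°C for 2 h. Eluates analysed by LC-MS and western blot, with an IgG pull-down as negative control.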

Row | Substance | histopathological examination of major organs (heart, liver, spleen, and kidney), H&E [1] | serum alanine aminotransferase (ALT) activity [1] | serum aspartate aminotransferase (AST) activity [1] | serum creatinine (CREA) activity [1] | IC50 (Hep 3B cells) | activity of normal hepatocytes (proliferative activity) [2] | IC50 (Huh7 cells) | cell cycle progression (L-O2 cells [3]) | nuclear fluorescence staining (L-O2 cells [4]) | HSP90A in samples pulled by bio-BO1 (western blot) (HSP90A)
1 | GIGSAILSAGKSIIKGLAKGLAEHF-NH2 [BO1, Bombinin-BO1] | normal findings | comparable to those of control mice | comparable to those of control mice | comparable to those of control mice | 15.2 µM | no significant change | 24.9 µM | not significantly affected | no significant changes | 
2 | bio-BO1: Biotin-labeled BO1 (Biotin-GIGSAILSAGKSIIKGLAKGLAEHF-NH2; SMILES CC[C@H](C)[C@H](NC(=O)CNC(=O)CCCC[C@@H]1SC[C@@H]2NC(=O)N[C@@H]21)C(=O)NCC(=O)N[C@@H](CO)C(=O)N[C@@H](C)C(=O)N[C@H](C(=O)N[C@@H](CC(C)C)C(=O)N[C@@H](CO)C(=O)N[C@@H](C)C(=O)NCC(=O)N[C@@H](CCCCN)C(=O)N[C@@H](CO)C(=O)N[C@H](C(=O)N[C@H](C(=O)N[C@@H](CCCCN)C(=O)NCC(=O)N[C@@H](CC(C)C)C(=O)N[C@@H](C)C(=O)N[C@@H](CCCCN)C(=O)NCC(=O)N[C@@H](CC(C)C)C(=O)N[C@@H](C)C(=O)N[C@@H](CCC(=O)O)C(=O)N[C@@H](Cc1c[nH]cn1)C(=O)N[C@@H](Cc1ccccc1)C(N)=O)[C@@H](C)CC)[C@@H](C)CC)[C@@H](C)CC) |  |  |  |  |  |  |  |  |  | significantly detected
